Among the data in ChEMBL document CHEMBL3612020 are IC50 and Stability values, retold here.

Structures are written as SMILES.

The target in series [1] is T1, D-amino-acid oxidase (Homo sapiens, UniProt P14920). Kind of series: Inhibition of recombinant human DAAO expressed in HEK cells using D-serine as substrate assessed as formation of alpha-keto acid, ammonia, […] after 20 mins by horseradish peroxidase/o-phenylenediamine-based assay. Set-up: species or system HEK293. The method, boiled down:
(§1)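 Human DAAO from HEK cells: lysate in 50 mM Tris pH 8.5 with 100 µM FAD, sonicated, then ion-exchange purified with a 0–0.5 M NaCl gradient. […] Enzyme set to give 2.0 mOD/min uninhibited. Rate read as absorbance change at 411 nm. Mean ± SD of ≥4 experiments in most cases.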

The nature of series [2]: Metabolic stability in mouse liver microsomes assessed as compound remaining at 5 uM after 60 mins by LC/MS/MS analysis in presence of UDPGA. It counts as ADME. The settings on record: 1 h. Summed up: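 Glucuronidation in mouse liver microsomes (0.5 mg/mL): 50 mM Tris-HCl pH 7.5, 8 mM MgCl2, 25 µg/mL alamethicin, pre-incubated at 37 °C. Started with 2 mM UDPGA (final), in duplicate, for 60 min. Quenched with cold acetonitrile plus internal standard; LC/MS/MS read-out, with cofactor-free controls.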
For orientation: Microsomes from liver hold many membrane-bound enzymes, among them those of drug oxidation.

Series [3] concerns the target T1, D-amino-acid oxidase. Kind of series: Inhibition of DAAO (unknown origin). Summed up:
as §1

Series [4] can be described thus: Metabolic stability in mouse liver microsomes assessed as compound remaining at 5 uM after 60 mins by LC/MS/MS analysis in presence of NADPH. It counts as ADME. The settings on record: 1 h. Summed up:
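Mouse liver microsomes (0.5 mg/mL) with 5 µM test compound in 100 mM potassium phosphate pH 7.4 plus NADPH regenerating system (1.3 mM NADPH). Reaction started with microsomes, run in duplicate for 60 min, quenched with cold acetonitrile containing internal standard. Parent quantified by LC/MS/MS; cofactor-free controls included.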

T1 sequence (P14920 whole entry): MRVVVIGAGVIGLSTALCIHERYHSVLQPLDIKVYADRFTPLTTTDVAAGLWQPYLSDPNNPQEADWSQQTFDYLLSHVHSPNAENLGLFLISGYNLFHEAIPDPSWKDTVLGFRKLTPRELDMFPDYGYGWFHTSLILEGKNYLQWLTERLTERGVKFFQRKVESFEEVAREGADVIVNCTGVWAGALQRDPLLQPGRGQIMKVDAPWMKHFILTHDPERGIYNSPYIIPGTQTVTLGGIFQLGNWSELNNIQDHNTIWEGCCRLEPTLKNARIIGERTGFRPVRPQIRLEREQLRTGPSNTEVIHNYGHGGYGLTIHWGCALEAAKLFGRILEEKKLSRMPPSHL

One may read the IC50 as the concentration needed to halve the response being measured. For the molecule `O=c1[nH]c(=O)n(Cc2ccccc2)nc1O`, in series [1], the IC50 stood at 5.1 µM. With `O=c1[nH]c(=O)n(CCc2cccc(Oc3ccccc3)c2)nc1O`, the IC50 in series [1] is 0.24 µM.

As to `O=c1[nH]c(=O)n(CCc2ccccc2)cc1O`, in series [2], the Stability entry was “<= 1%”. Also, the IC50 in series [1] was determined as 0.08 µM. Consider `O=c1[nH]c(=O)n(CCCc2ccccc2)nc1O`, for which, in series [1], the IC50 was 1.7 µM. Same read-out and setting: with `COc1ccccc1CCn1nc(O)c(=O)[nH]c1=O` the figure was 0.27 µM. With `CO/N=C(\C(=O)N[C@@H]1C(=O)N2C(C(=O)O)=C(CSc3nc(=O)c(=O)[nH]n3C)CS[C@H]12)c1csc(N)n1` [CEFTRIAXONE], in series [3], the IC50 was 10 µM. `O=c1[nH]c(=O)n(CCn2ccc3cccnc32)nc1O`: the IC50 in series [1] was found to be 0.31 µM. Still for that read-out and setting: with `O=c1[nH]c(=O)n(CCn2cnc3ccccc32)nc1O` the figure was 0.44 µM.

With `O=c1cc(CSc2ccc(Cl)c(Cl)c2)occ1O`, in series [2], the Stability was found to be 5%. In the case of `O=c1[nH]c(=S)n(CCc2ccccc2)nc1O`, the results for the Stability result in series [2] and in series [4] were “>= 99%” and 87%, respectively. `O=c1[nH]c(=O)n(CCc2ccc(-c3ccccc3)cc2)nc1O`: in series [1], the IC50 was 0.05 µM. Same read-out and setting: with `O=c1[nH]c(=O)n(Cc2ccc3ccccc3c2)nc1O` the figure was 0.22 µM; with `CC(Cn1nc(O)c(=O)[nH]c1=O)c1ccccc1` (centres undefined), 3.3 µM; with `O=c1[nH]c(=O)n(CC(O)c2ccccc2)nc1O` (centres undefined), 0.47 µM. Regarding `Cc1cccc(CCn2nc(O)c(=O)[nH]c2=O)c1`, the IC50 in series [1] is 0.07 µM. The same measure, in the same setting: for `O=c1[nH]c(=O)n(CCc2ccc(F)cc2)nc1O` the value was 0.05 µM; for `Cc1ccc(CCn2nc(O)c(=O)[nH]c2=O)cc1`, 0.09 µM.
